Screening data (PubChem BioAssay)
In the library only some 3.5% were active in any assay of this set; here they are far more common.
RGS4 pot: RGS4 potentiators or activators, primary screen, cell-based, HEK293 M3R inducible RGS4, calcium flux | 310,000 compounds, 0.92% hits | carbachol calcium flux Fluo4; hits give low values | B-score at 10 µM;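 active = B-score of the integrated calcium signal more than 4 SD below the library mean, with starting fluorescence not abnormally high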;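 also: negative B-score means reduced calcium response which marks RGS4 activation or potentiation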
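test system = HEK293 cells with stable M3R and inducible RGS4 | schedule = recording 10 s baseline at 1 Hz, 100 s post-agonist | technique = Fluo4-AM (2 µM) calcium-flux fluorescence, kinetic read | measure = Agonist-evoked peak-minus-minimum fluorescence over baseline, integrated ratio, B score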
MrgX1 antagonist: antagonists of human MrgX1 receptor, primary screen, HEK293 cells, Fluo-4 calcium flux; B-score at 10 µM; AID 588676, 2011; Mas-related G-protein coupled receptor member X1 (Homo sapiens), Q96LB2; BAM8-22 antagonism; hits give low values; 310,000 compounds, 1.3% hits;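 active = calcium-response B-score plate-corrected more than 3 library SD below zero, starting fluorescence within 5 deviations, no agonist response on first addition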;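 also: peak minus trough fluorescence over baseline after final BAM8-22 challenge near maximal dose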
Target sequence (Q96LB2 whole entry, looked up): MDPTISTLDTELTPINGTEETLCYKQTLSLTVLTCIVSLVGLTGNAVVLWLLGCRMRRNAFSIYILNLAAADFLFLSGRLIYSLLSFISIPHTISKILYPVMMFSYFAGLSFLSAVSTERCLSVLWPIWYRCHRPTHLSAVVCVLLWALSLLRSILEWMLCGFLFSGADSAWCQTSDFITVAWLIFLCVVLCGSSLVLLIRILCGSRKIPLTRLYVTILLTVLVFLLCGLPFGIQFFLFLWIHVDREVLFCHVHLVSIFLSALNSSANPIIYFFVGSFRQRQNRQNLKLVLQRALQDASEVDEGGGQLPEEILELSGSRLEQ
RGS4 block: RGS4 inhibitors, primary screen, cell-based, HEK293 M3R inducible RGS4, calcium flux | Fluo-4 calcium flux; hits give high values; triggered by carbachol at its EC20 | B-score at 10 µM | AID 463165, 2010 | Regulator of G-protein signaling 4 (Homo sapiens), P49798 | 310,000 compounds, 0.45% hits;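 active = B-score, a plate-corrected calcium signal, over three deviations above library mean, with baseline fluorescence within five deviations of library mean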;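 also: RGS4 expression induced by doxycycline in cells with stable M3 receptor; B-score is computed from the integrated fluorescence ratio over baseline after carbachol; higher B-score means a larger calcium signal and so more RGS4 inhibition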
Target sequence (P49798 whole entry, looked up): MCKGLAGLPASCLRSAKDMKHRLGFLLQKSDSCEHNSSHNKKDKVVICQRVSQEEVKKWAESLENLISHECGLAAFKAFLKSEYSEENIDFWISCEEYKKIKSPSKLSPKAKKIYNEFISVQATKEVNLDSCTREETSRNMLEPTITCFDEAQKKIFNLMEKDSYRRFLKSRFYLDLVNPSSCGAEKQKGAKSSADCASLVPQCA
MrgX1 agonist: agonists of human MrgX1 receptor, primary screen, HEK293 cells, Fluo-4 calcium flux; Mas-related G-protein coupled receptor member X1 (Homo sapiens), Q96LB2; B-score at 10 µM; AID 588627, 2011; 310,000 compounds, 0.44% hits; Fluo-4 calcium fluorescence, agonist mode; hits give high values;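 active = calcium response B-score plate-corrected fluorescence ratio at least 3 library SD, with starting fluorescence B-score inside 5 SD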
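System: HEK293 cells stably expressing human MrgX1 receptor; Dosing: test compound in the initial addition of three; Schedule: overnight plating, then 30 min 37 °C plus 30 min room-temperature dye loading; Detection: kinetic calcium dye fluorescence, Fluo-4 NW; Controls: per-plate positive and negative controls for Z′ factor.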
MrgX1 PAM: positive allosteric modulators of MrgX1, primary screen, HEK293 cells, Fluo-4 calcium flux; B-score at 10 µM; FDSS; hits give high values; 310,000 compounds, 0.63% hits; AID 588675, 2011;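 active = plate-corrected calcium response at least 3 library SD above typical, normal starting fluorescence, not activating the receptor alone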;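 also: compound read alongside a low EC10 to EC30 dose of BAM8-22 agonist; peak minus trough fluorescence over baseline measured at the second addition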
MrgX1 ant reconf: MrgX1 receptor antagonists, duplicate retest, confirmation, HEK293 cells, Fluo-4 calcium flux; remaining BAM8-22 calcium response % of control (hits give low values), % at 10 µM; shares compounds with MrgX1 antagonist; 2,300 compounds, 19% hits; BAM8-22 calcium flux; hits give low values;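 active = remaining agonist calcium response no higher than 100% minus 3 SD of agonist-only control wells, with starting fluorescence near control levels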;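 also: agonist BAM8-22 given at a near maximal EC90 to ECmax level; peak minus minimum fluorescence divided by baseline after agonist addition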
HEK293 Ca flux: nonspecific calcium signal in parental HEK293, confirmation, counter-screen for MrgX1 antagonist project, parental HEK293 cells, Fluo-4 calcium flux | shares compounds with MrgX1 antagonist | Fluo-4 calcium fluorescence, FDSS | fluorescence ratio F(max-min)/F0 at 10 µM | 4,000 compounds, 2% hits;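 active = duplicate-averaged calcium fluorescence ratio at least three times the standard deviation of buffer wells, a nonspecific response in parental cells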
HEK293 Ca counter: calcium response in parental HEK293 cells, primary screen, counter-screen for MrgX1 allosteric activator project, cell-based, Fluo-4 calcium flux, duplicate | shares compounds with MrgX1 antagonist | Fluo-4 fluorescence ratio; hits give high values | fluorescence ratio F(max-min)/F0 at 10 µM | 4,000 compounds, 0.4% hits | AID 624114, 2012;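 active = calcium fluorescence ratio, averaged over duplicates, at least 3 SD of the buffer-well ratio, meaning a nonspecific response in receptor-free cells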;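 also: untransfected parental HEK293 lacking MrgX1 used as counterscreen for MrgX1 allosteric activators; fluorescence change taken during the second addition on a kinetic imager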
HEK293 Ca cntr2: calcium response in parental HEK293 cells, primary screen, counter-screen for MrgX1 agonist project, cell-based, Fluo-4 calcium flux, duplicate, agonist mode | AID 624115, 2012 | shares compounds with MrgX1 antagonist | 4,000 compounds, 8.7% hits | Fluo-4 calcium fluorescence (FDSS); hits give high values | fluorescence ratio F(max-min)/F0 at 10 µM;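 active = calcium fluorescence ratio at least three times the spread of buffer wells, meaning a non-specific response in parental cells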
* hit, by the source's call; i = inactive; · = no result given.

SMILES	RGS4 pot	MrgX1 antagonist	RGS4 block	MrgX1 agonist	MrgX1 PAM	MrgX1 ant reconf	HEK293 Ca flux	HEK293 Ca counter	HEK293 Ca cntr2
Cc1cc2nc3n(c2cc1C)CC1CC(C(=O)NCc2cccc(C(F)(F)F)c2)N(C)C31 (stereo not given)	i	-5.5*	i	i	i	i	i	i	i
O=C(O)c1ccc2c(c1)SC1=NS(=O)(=O)CCN12	i	-14*	i	i	i	i	i	i	i
O=C(c1ccc2nc(-c3ccco3)c(-c3ccco3)nc2c1)N1CCN(c2ncccn2)CC1	i	-6*	i	i	i	83%*	i	i	i
O=C(OCc1nnc(-c2ccc(Br)cc2)o1)c1cncc(Br)c1	i	i	i	i	i	·	·	·	·
NC(=O)c1cc2c3ccccc3ccn2c1-c1ccccc1	i	-5.7*	i	i	i	i	i	i	i
Cc1nc2ccc(N)cc2s1	i	-5.6*	i	i	i	i	i	i	i
NC(=O)C1CCN(C(=O)C2CCC(=O)N(CC3CCCCC3)C2)CC1 (stereo not given)	i	i	i	i	i	·	·	·	·
CCc1sc(NC(=O)COC)nc1-c1ccccc1	i	-4.6*	i	i	i	i	i	i	i
O=C(Cn1nnc(-c2ccc(CN3CCOCC3)cc2)n1)N1CCCc2ccccc21	i	i	i	i	i	·	·	·	·
COc1ccc(-n2c(SCC(=O)Nc3cc(C)on3)nc3c(c2=O)SCC3)cc1	i	-4.6*	i	i	i	i	i	i	i
Cc1ccc2nc3sc(C(=O)Nc4ccc(N5CCOCC5)cc4)c(N)c3cc2c1	i	·	i	·	·	·	·	·	·
COCCC(=O)N1CCC(Oc2ccc(C(=O)NCc3nccn3C)cc2)CC1	i	i	i	i	i	·	·	·	·
O=C(Nc1ccc(S(=O)(=O)N2CCOCC2)cc1)C1CC(=O)N(c2ccc(F)cc2)C1 (stereo not given)	i	i	i	i	i	·	·	·	·
O=C(COC(=O)CC1Sc2ccccc2NC1=O)NCc1ccccc1 (stereo not given)	i	-11*	i	i	i	i	i	i	i
CCN1C(=O)c2cccc3c(S(=O)(=O)Nc4ccccc4)ccc1c23	i	-6.9*	i	i	i	i	i	i	i
CC1Cc2ccccc2N1C(=O)CSc1nc2cc3c(cc2cc1C#N)OCO3 (stereo not given)	·	-8.5*	·	i	i	i	i	i	i
O=C(O)Cn1nnnc1-c1ccc(F)cc1	i	-5.6*	i	i	i	i	i	i	i
N#Cc1cnn2ccc(-c3cc(N4CCOCC4)ccc3[N+](=O)[O-])nc12	i	i	i	i	i	·	·	·	·
COc1ccc(-c2nnn(CC(=O)c3ccccc3)n2)cc1OC	i	-4.7*	i	i	i	i	i	i	i
CCN(C(=O)CSc1ccc2ccccc2c1)C1CCS(=O)(=O)C1 (stereo not given)	i	-4.6*	i	i	i	i	i	i	i
O=C(NCCNCc1cccs1)c1ccccc1F	i	i	i	i	i	·	·	·	·
CSc1nc2c(c(-c3ccccc3)c1C#N)CCC2	i	-6.5*	i	i	i	i	i	i	i
Cc1cccc(NC(=O)c2cc(NC(=O)c3ccco3)ccc2Cl)n1	·	-4.7*	·	i	i	85%*	i	i	i
CCN1CCCC1CNC(=O)c1cc(NC(C)=O)c(N(C)C)cc1OC (stereo not given)	i	-6.5*	i	i	i	i	i	i	i
CSc1nc(N)c(NC(=O)c2ccc(Br)o2)c(=O)[nH]1	i	i	i	i	i	·	·	·	·
SMILES	RGS4 pot	MrgX1 antagonist	RGS4 block	MrgX1 agonist	MrgX1 PAM	MrgX1 ant reconf	HEK293 Ca flux	HEK293 Ca counter	HEK293 Ca cntr2
O=C(Nc1ccnn1C1CCN(Cc2ccc(CO)o2)CC1)c1ccc2c(c1)OCO2	i	i	i	i	i	·	·	·	·
Cc1ccc(S(=O)(=O)N2CCN(C(=O)c3ccnn3C)CC2)cc1C	i	-5.7*	i	i	i	i	i	i	i
OC(C#CCN1CCCCCC1)(c1ccccc1)c1cccnc1 (stereo not given)	i	i	i	i	i	·	·	·	·
Cc1cc(NCCO)c2ccccc2n1	i	-4.6*	i	i	i	i	i	i	i
Cc1ccc(S(=O)(=O)CC(O)COc2ccc(C#N)cc2)cc1 (stereo not given)	i	i	i	i	i	·	·	·	·
Cc1ccccc1CN1CCN(S(=O)(=O)c2cccc3nsnc23)CC1	i	-11*	i	i	i	i	i	i	i
O=C(CN1C(=O)NC2(CCCCC2)C1=O)NCC(=O)Nc1ccc(F)c(F)c1	i	i	i	i	i	·	·	·	·
O=C(NCc1ccccc1)C1CCN(S(=O)(=O)c2ccc(Cl)cc2)CC1	i	i	i	i	i	·	·	·	·
Cn1c(=O)oc2cc(S(=O)(=O)NCCC(=O)N3CCc4ccccc43)ccc21	i	-5.1*	i	i	i	i	i	i	i
CC(=O)Nc1ccc(NC(=O)Cn2cnc3c(nnn3Cc3ccc(F)cc3)c2=O)cc1	i	-6.8*	i	i	i	i	i	i	i
